Hit rate of the full screen: of about 2,500 compounds, about 460 (18%) were called active.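 How the source made its calls: active means mean activation above a cutoff of low control average plus 3 SD from the earlier screen (cut at about 12% in these data); inactive means the rest.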 Only a sample is shown.

Experimental findings from PubChem BioAssay AID504382 (The Scripps Research Institute Molecular Screening Center, 2011) are described below.

This assay in a line: IANBD-channel fluorescence artefacts in buffer – biochemical, artefact control for cardiac RTF calcium sensitizer project, confirmation (AID 504382). As to conditions: IANBD fluorescence interference counterscreen, EC20 Ca2+, at 7.2 µM, hits give high values, scaled: EC20 calcium 0, EC100 calcium 100. Summed up:
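timing = compound incubation 15 min at 25 °C before fluorescence reading | technique = fluorescence at 480 nm excitation, 540 nm emission | evaluation = interference relative to controls | replication = triplicate wells per compound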
(In general: A counterscreen serves to expose hits that act by an unwanted route or on another target.)
Consider `Cc1ccc(S(=O)(=O)N2CCN(c3ncccn3)CC2)cc1C`, for which the fluorescence artifact activation is -0.05% (inactive).
For `Cc1ccc[n+](-c2nc3ccccc3nc2[N-]S(=O)(=O)c2ccccc2)c1` the value was 17.5% (active); for `CCOC(=O)/C(=N\Nc1ccc(C(C)=O)cc1)c1csc(Nc2ccccc2)n1`, -0.08% (inactive); for `CC(=O)N1CCc2c(sc(NC(=O)C3CCCN3S(=O)(=O)c3cccs3)c2C(N)=O)C1` (centres undefined), 9.49% (inactive).
The figure for `CC(=O)NC(Cc1ccc(F)c(F)c1)C(=O)NC1CCN(S(=O)(=O)c2ccc(C)cc2)CC1` (centres undefined) is -0.07% (inactive).
For `CC(C)c1ccc(OCC(=O)NC(Cc2c[nH]c3ccccc23)C(=O)O)cc1` (centres undefined) the value was 0.01% (inactive).
In the case of `COc1ccc(NC(=O)/C(C#N)=C\c2ccc(N3CCOCC3)o2)cc1`, the fluorescence artifact activation was 8.28% (inactive).
The figure for `COc1cccc2c1C(=O)c1c(O)c3c(c(O)c1C2=O)CC(O)(C(C)=O)CC3OC1CC(O)C(O)C(C)O1` (centres undefined) is 24.9% (active); for `C/C(=N/NS(=O)(=O)c1ccccc1)c1ccc(NC(=O)C2CC2)cc1` it is 6.01% (inactive).
For the compound `Cc1ccsc1C1C=C(c2cccc(Br)c2)Nc2ncnn21` (centres undefined), the fluorescence artifact activation was -0.01% (inactive).
On to `Cc1ccc(C(=O)NNC(=O)CSc2nnc(-c3ccncc3)n2-c2ccc(C)cc2)cc1`, for which the fluorescence artifact activation is 0.09% (inactive).
For `O=C1c2cccc3c(N4CCCCC4)ccc(c23)C(=O)N1c1ccccc1O` the value was -0.03% (inactive).
Consider `Nc1cccc(N2C(=O)c3cccc4c(N)ccc(c34)C2=O)c1`, for which the fluorescence artifact activation is 0.16% (inactive).
Consider `O=[N+]([O-])c1cc(-c2ccn[nH]2)ccc1Cl`, for which the fluorescence artifact activation was -0.08% (inactive).
For `O=S(=O)([N-]c1nc2ccccc2nc1-[n+]1ccc(-c2ccncc2)cc1)c1ccccc1` the value was 0.08% (inactive).
The figure for `Nc1ccc2c3c(cccc13)C(=O)N(c1ccccc1)C2=O` is 0.18% (inactive); for `COc1ccc(NC(=O)CSc2nncc3ccccc23)cc1` it is 0.15% (inactive); for `Fc1ccc(CN2CC[C@H]3C=CCc4cccc(c43)C2)cc1` it is 52.5% (active).
The figure for `COc1ccc(C2(CNC(C)=O)CCCC2)cc1OC` is 0.1% (inactive); for `CN(C)c1ccc(/C=C/C(=O)c2ccc3c(c2)OCO3)cc1` it is 2.49% (inactive); for `C=CCN1C=CC(=CC=C(C#N)C#N)C=C1` it is 251% (active).
As for `CC(=O)Nc1ccc(N2C(=O)CSC2c2ccc(F)cc2)cc1` (centres undefined), the fluorescence artifact activation is 47.7% (active).
Consider `O[C@@H]1CN(C2CCCCC2)CC[C@H]1N1CCN(CCc2ccccc2)CC1`, for which the fluorescence artifact activation is 7.79% (inactive).
On to `CN(C)c1ccc(/C=C(\C#N)C(=O)c2ccccc2)cc1`, for which the fluorescence artifact activation is 0.22% (inactive).
For `COc1ccc(CNc2oc(COc3ccccc3)nc2C#N)cc1` the value was 21.9% (active); for `CCOc1ccc(N(C(=O)CNC(=O)c2ccco2)C(C(=O)NC2CCCC2)c2ccncc2)cc1` (centres undefined), 0.08% (inactive).
The figure for `O=C(c1ccccc1Nc1ccc(SC(F)F)cc1)N1CCCCC1` is 0.06% (inactive).
The figure for `Cc1cc(C)nc(NS(=O)(=O)c2ccc(NC(=O)CSc3nc4ccccc4[nH]3)cc2)n1` is 0.03% (inactive); for `Cc1ccc(-c2nn(-c3ccccc3)cc2/C=C2\SC(=S)N(CCCCCC(=O)O)C2=O)o1` it is 3.75% (inactive).
On to `CN1CCc2c(sc3nc(SCC(N)=O)n(-c4ccccc4)c(=O)c23)C1`, for which the fluorescence artifact activation is -0.02% (inactive).
The figure for `Cc1cc(=O)c2c([nH]1)c(C)cc1[nH]c(C)c(C)c12` is 0.09% (inactive); for `O=C1NCCCCC1NS(=O)(=O)c1cccc(C(F)(F)F)c1` (centres undefined) it is 0.33% (inactive).
Take `Cc1ccc(C(C)NC(=O)c2cccs2)cc1C` (centres undefined): the fluorescence artifact activation is 174% (active).
Take `COc1ccccc1-[n+]1c(C)cc(/C=C2\Sc3ccccc3N2C)cc1C`: the fluorescence artifact activation was 0.15% (inactive).
For `COc1cccc(/C=C/C(=C2\C(=O)N(c3ccccc3)N=C2C)c2ccc(Br)cc2)c1OC` the value was 0.1% (inactive); for `COC(=O)CCCNC(=O)CCc1nnc(-c2ccc(-c3ccccc3)cc2)o1`, -0.05% (inactive).
For `CCCC(CCC(=O)Nc1ccc(S(N)(=O)=O)cc1)C(=O)O` (centres undefined) the value was 0.96% (inactive).
The figure for `O=C(Nc1ccccc1)c1ccc(NCCc2ccccc2)c([N+](=O)[O-])c1` is 0.33% (inactive); for `CCOC(=O)/C(=C\c1ccc(N2CCC(c3ccccc3)=N2)cc1)C(C)=O` it is -0.05% (inactive); for `O=[n+]1c2c(n([O-])c3cc(F)c(N4CCCC4)cc31)CCC2` it is 18.6% (active).
`Cc1ccc(NC(=O)C(OC(=O)c2ccc(F)cc2)c2ccccc2)cc1Cl` (centres undefined): the fluorescence artifact activation was -0.03% (inactive).
For `Cc1oc2c(cc(NS(=O)(=O)c3ccc(C(C)C)cc3)c3ccccc32)c1C(=O)O` the value was -0.05% (inactive); for `COc1cc([C@@H]2[C@H]3CN(C)CC=C3C(C#N)=C(N)C2(C#N)C#N)cc2c1OCO2`, 0.14% (inactive); for `O=C(NC(=S)NCC1CCCO1)C(c1ccccc1)c1ccccc1` (centres undefined), 0.17% (inactive).
The figure for `CN1CC[C@@H]2C(=O)N3CCc4ccc(Br)cc4[C@@H]3C[C@@H]21` is 0.24% (inactive); for `CCN(CC)c1ccc(/C=c2\sc3nnc(-c4ccccc4Cl)n3c2=O)cc1` it is 13.8% (active).
For `CC1CCN(c2ccc3c(c2)S(=O)(=O)c2cccc(C(=O)NC4CCCCC4)c2C3=O)CC1` the value was 0.04% (inactive); for `CCC(CC)C(=O)c1c[nH]c(C(=O)N2CCN(c3ccccc3F)CC2)c1`, 17% (active); for `COc1ccc(C2OC34CCCCC3C(C#N)(C#N)C2(C#N)C(=N)O4)cc1` (centres undefined), 0.16% (inactive).
For the compound `Fc1ccc(OCc2nnc(SCCN3CCOCC3)o2)cc1`, the fluorescence artifact activation was -0.06% (inactive).
The figure for `Cc1ccc(N2C(=O)[C@@H]3[C@H](C2=O)C2CCCN2[C@@H]3C(=O)c2ccccc2)cc1` (some centres undefined) is 65.3% (active); for `CCCCC1=CC2=C(c3ccco3)C(=O)C(C)(OC(=O)c3ccc(OC)cc3)C(=O)C2=CN1CCc1ccccn1` (centres undefined) it is 5.57% (inactive).
`CC(=O)Nc1sc(/C(C#N)=C/c2ccc(Cl)c(Cl)c2)nc1-c1ccc(C)cc1`: the fluorescence artifact activation was -0.03% (inactive).
The figure for `CC(C)CN(C(=O)CCCc1nc2ccccc2c(=O)[nH]1)c1c(N)n(Cc2ccccc2)c(=O)[nH]c1=O` is 0.01% (inactive); for `CC1(C)CC(N2CCCC2)=CC(=[N+]2CCCCC2)C1` it is 2.5% (inactive).
Regarding `COc1ccc2nc(-c3ccccn3)[nH]c2c1`, the fluorescence artifact activation was 20.2% (active).
For `COc1ccc2c(c1)c(/C=C/c1cc[n+](C)cc1)cn2C` the value was 0.08% (inactive); for `Cc1ccc(C(=O)N2C(=O)C(c3ccccc3)Oc3ccccc32)cc1` (centres undefined), 0.42% (inactive); for `COc1ccccc1NC(=O)CC(=O)CSc1nnc(-c2ccc(C)cc2)n1-c1ccccc1`, -0.03% (inactive).
As for `COc1ccc(C(=O)c2sc3nc(-c4ccccc4)ccc3c2N)cc1`, the fluorescence artifact activation is 21.8% (active).
For `Cc1ccc(NC(=O)COC(=O)c2csc3c2CCC(C)C3)cc1S(=O)(=O)N1CCCCC1` (centres undefined) the value was 1.08% (inactive).
For `N#C/C(=C/c1ccc(N2CCOCC2)o1)c1nc2ccccc2[nH]1` the value was 0.08% (inactive); for `CN(C)c1ccc(/C=C/C(=O)c2ccc(O)cc2)cc1`, -0.03% (inactive); for `COc1cc2c3nnc(-c4ccc(F)cc4)c-3cn(Cc3cccc(F)c3)c2cc1OC`, 124% (active).
For `N#Cc1c(NC(=O)C2CC=CCC2C(=O)O)sc2c1CCCCCC2` (centres undefined) the value was 0.67% (inactive).
With `N=c1oc2ccccc2cc1-c1nc(-c2ccccc2)cs1`, the fluorescence artifact activation was 0.03% (inactive).
The figure for `O=C(O)c1ccc(-n2c(/C=C/c3cccc([N+](=O)[O-])c3)nc3ccccc3c2=O)cc1` is 0.47% (inactive); for `COc1ccc(C(=O)c2sc3nc(C)cc(-c4cccs4)c3c2N)cc1` it is 6.39% (inactive).
In the case of `O=C(CSC1=NS(=O)(=O)c2ccccc2N1)N1CCCCC1`, the fluorescence artifact activation is 1.61% (inactive).
Take `COc1ccc(Cl)cc1NC(=O)CN(C)C(=O)COc1ccccc1F`: the fluorescence artifact activation was 0.35% (inactive).
For `COc1cc(C(=O)Oc2ccccc2/C=N/NC(=O)c2ccc(Cl)cc2)cc(OC)c1OC` the value was 11.5% (inactive); for `CC(C)C(C(=O)O)N1C(=O)/C(=C/c2cccn2C)SC1=S` (centres undefined), 12.3% (active); for `O=C(O)CCC(=O)Nc1cc(C(F)(F)F)cc(C(F)(F)F)c1`, 3.32% (inactive).
In the case of `Cc1cccc(N2C(=O)c3cccc4c(N(C)CCO)ccc(c34)C2=O)c1`, the fluorescence artifact activation was 0.05% (inactive).
The figure for `COCCn1c(SCC#N)nnc1-c1ccc([N+](=O)[O-])cc1` is -0.11% (inactive); for `COc1ccc(/C=C2\SC(c3ccc(C)cc3)=NC2=O)cc1OC` it is 0.1% (inactive).
For `CCOC(=O)/C(C#N)=C\C=C1C=CN(C)C=C1` the value was 0.04% (inactive); for `CSCC(C)N1CCC(n2nccc2NC(=O)CCCc2ccccc2)CC1` (centres undefined), 26.2% (active).
For `O=C(Cn1ncc2c3ccccc3n(Cc3cccc(Cl)c3)c2c1=O)NCC1CCCO1` (centres undefined) the value was 0.38% (inactive); for `O=C1c2cccc3c(N4CCCCC4)ccc(c23)C(=O)N1CCO`, 42.3% (active); for `Cc1cc(C)c[n+](-c2[nH]c(=O)sc2/C=N/NC([S-])=Nc2ccccc2)c1`, 0.17% (inactive).
For `O=C(NCCCN1CCCC1=O)c1cccc(S(=O)(=O)Nc2ccc(Br)cc2)c1`, the fluorescence artifact activation was 0.07% (inactive).
The figure for `Cc1cccc(C)c1NC(=O)CN(C1CCCCC1)S(C)(=O)=O` is 0.02% (inactive); for `COc1cc(/C=C2\SC(=Nc3ccccc3)NC2=O)cc(Cl)c1O` it is 0.21% (inactive); for `COc1ccc(-c2nn(-c3ccccc3)cc2/C=N/NC(N)=S)cc1OC` it is 8.19% (inactive).
For `Cc1cc(C)c(C#N)c(SCc2nnc(-c3ccccc3)o2)n1` the value was 14.5% (active); for `CN1CCCN(Cc2cccc3ccccc23)CC1`, 0.24% (inactive); for `N=C1/C(=C\c2coc3ccc(O)cc3c2=O)C(=O)N=C2SC=CN12`, -0.02% (inactive).
The figure for `COCCCn1c(=O)/c(=C\c2cccc(OC)c2OC)s/c1=C(/C#N)C(=O)Nc1ccc(C(=O)O)cc1` is 2.82% (inactive).
